pEC50: −log10 of the molar value.
Molecular target: Muscarinic acetylcholine receptor M4 (Rattus norvegicus) (UniProt P08485)
Experiment: ACh potentiation at rat M4, late-stage follow-up, counter-screen for M4 PAM project, CHO Gqi5 cells, calcium (AID 588751)
Settings: calcium fluorescence, ACh EC20
How it was run: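 Signal: kinetic calcium fluorescence with Fluo-4 dye / Material: CHO cells stably co-expressing rat M4 receptor and chimeric Gqi5 / Doses: dose series in 0.3% DMSO final / Probe or stimulus: acetylcholine at EC20, then acetylcholine at EC80 / Timing: 144 s compound pre-exposure, EC80 ACh 86 s after EC20, 37 °C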

Chain of Muscarinic acetylcholine receptor M4 (Rattus norvegicus) (P08485 whole entry, looked up): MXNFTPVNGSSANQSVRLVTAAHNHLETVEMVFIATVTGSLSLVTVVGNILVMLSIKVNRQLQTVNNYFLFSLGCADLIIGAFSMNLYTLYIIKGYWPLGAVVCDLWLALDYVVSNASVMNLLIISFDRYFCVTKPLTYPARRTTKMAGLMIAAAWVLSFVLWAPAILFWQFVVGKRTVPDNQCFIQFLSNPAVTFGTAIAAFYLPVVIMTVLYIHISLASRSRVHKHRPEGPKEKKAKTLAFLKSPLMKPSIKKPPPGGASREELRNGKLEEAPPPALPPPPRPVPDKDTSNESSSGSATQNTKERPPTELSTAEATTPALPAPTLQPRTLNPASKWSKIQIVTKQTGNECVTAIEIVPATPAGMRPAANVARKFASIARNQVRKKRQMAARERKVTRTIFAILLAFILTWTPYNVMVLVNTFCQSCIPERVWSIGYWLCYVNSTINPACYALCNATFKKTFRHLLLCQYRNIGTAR

| SMILES | pEC50 |
| --- | --- |
| Cc1nc2sc(C(=O)NCc3ccc4c(c3)OCO4)c(N)c2c(C)c1Cl | 7.21 |
| Cc1nc2sc(C(=O)NC3CC3)c(N)c2c(C)c1Cl | 6.82 |
| Cc1nc2sc(C(=O)NCc3nccs3)c(N)c2c(C)c1Cl | 6.73 |
| Cc1nc2sc(C(=O)NCc3ccncn3)c(N)c2c(C)c1Cl | 6.28 |
| Cc1nc2sc(C(=O)NCc3cccc(F)c3F)c(N)c2c(C)c1Cl | 6.94 |
| Cc1nc2sc(C(=O)NCc3ccncc3)c(N)c2c(C)c1Cl | 6.76 |
| Cc1nc2sc(C(=O)NCc3cccnc3)c(N)c2c(C)c1Cl | 6.57 |
| Cc1nc2sc(C(=O)NCCc3ccncc3)c(N)c2c(C)c1Cl | 6.64 |
| Cc1nc2sc(C(=O)NCc3ccccc3)c(N)c2c(C)c1Cl | 6.90 |
